From ChEMBL document CHEMBL1781987, “Nobilamides A-H, long-acting transient receptor potential vanilloid-1 (TRPV1) antagonists from mollusk-associated bacteria” (J Med Chem, 2011) come the findings set out here.

The target in assay [1] is Transient receptor potential cation channel subfamily V member 1 (Mus musculus) (UniProt Q704Y3). The experiment in a line: Antagonist activity at TRPV1 channel in C57B1 mouse dorsal root ganglion cells assessed as inhibition of capsaicin-induced calcium flux at 125 uM after 3 hrs by fluorometric analysis in presence of 5.6 ug/ml trafficking inhibitor brefeldin A. Type of assay: functional, tissue-based. (Calcium assays in cells follow changes in intracellular calcium, usually with a dye or a luminescent sensor.)

Assay [2] shares this target. The assay can be described thus: Antagonist activity at TRPV1 channel in C57B1 mouse dorsal root ganglion cells assessed as inhibition of capsaicin-induced calcium flux at 125 uM after 5 mins by fluorometric analysis in presence of at 25 mM of KCl. Type of assay: functional, tissue-based. The gist of the method: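 Mouse C57B1 cervical/lumbar DRG neurons, Fura-2 AM calcium imaging at 20–25°C, each neuron analysed separately. […] Final 25 or 100 mM KCl pulses check viability.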

Assay [3] has the same target. The assay can be described thus: Antagonist activity at TRPV1 channel in C57B1 mouse dorsal root ganglion cells assessed as inhibition of capsaicin-induced calcium flux at 125 uM after 3 hrs by fluorometric analysis. Type of assay: functional, tissue-based.
Assay [4] shares this target. The experiment in a line: Antagonist activity at TRPV1 channel in C57B1 mouse dorsal root ganglion cells assessed as inhibition of capsaicin-induced calcium flux at 125 uM after 3 hrs by fluorometric analysis in presence of 10 ug/ml translational inhibitor cycloheximide. It counts as functional, tissue-based.
Assay [5] shares this target. The experiment in a line: Antagonist activity at TRPV1 channel in C57B1 mouse dorsal root ganglion cells assessed as inhibition of capsaicin-induced calcium flux at 125 uM after 3 hrs by fluorometric analysis in presence of 6.3 ug/ml transcriptional inhibitor actinomycin D. Type of assay: functional, tissue-based.
Assay [6] addresses T1, Transient receptor potential cation channel subfamily V member 1 (Homo sapiens, UniProt Q8NER1). The note with it: HEK293, 375 uM.
In assay [7] the test system is Transient receptor potential cation channel subfamily V member 1 (Homo sapiens), Q8NER1 [F660A]. The assay can be described thus: Antagonist activity at human TRPV1 F660A mutant expressed in HEK293 cell assessed as inhibition of capsaicin-induced calcium flux at 375 uM for 30 mins before capsaicin challenge measured after 48 hrs by fluorometric analysis. Type of assay: functional, cell-based. The gist of the method: (§1)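 HEK-293 cells on gelatin-coated plates transiently transfected with human TRPV1 mutant plasmid (200 ng/well, lipofection 4 h), then grown 48 h. Fluo-4 loaded at 37°C. […] Fluorescence read 1 min; initial rate (ΔF/sec) and ΔFmax compared with capsaicin-only control.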

Assay [8] relates to Transient receptor potential cation channel subfamily V member 1 (Homo sapiens), Q8NER1 [N604A]. The assay can be described thus: Antagonist activity at human TRPV1 N604A mutant expressed in HEK293 cell assessed as inhibition of capsaicin-induced calcium flux at 375 uM for 30 mins before capsaicin challenge measured after 48 hrs by fluorometric analysis. It counts as functional, cell-based. The gist of the method:
as §1

Assay [9] relates to Transient receptor potential cation channel subfamily V member 1 (Homo sapiens), Q8NER1 [C578A]. The experiment in a line: Antagonist activity at human TRPV1 C578A mutant expressed in HEK293 cell assessed as inhibition of capsaicin-induced calcium flux at 375 uM for 30 mins before capsaicin challenge measured after 48 hrs by fluorometric analysis. Type of assay: functional, cell-based. The gist of the method:
as §1

Assay [10] has as its target T1, Transient receptor potential cation channel subfamily V member 1. The experiment in a line: Antagonist activity at human TRPV1 expressed in human BEAS-2B cells assessed as inhibition of capsaicin-induced calcium flux at 25 to 1000 uM co-treated with 2.5 uM capsaicin measured after 30 mins by fluorometric analysis. It counts as functional, cell-based. The gist of the method:
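BEAS-2B cells stably overexpressing human TRPV1, grown to confluence in LHC-9. Loaded 1 h at ~22°C in the dark with Fluo-4 reagent, then washed into LHC-9 with 1 mM probenecid and Trypan Red. […] Fluorescence followed 1 min; rate and ΔFmax versus capsaicin-only control.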

For assay [11] the target is unchanged. The note with it: HEK293, 375 uM. The source holds these as a separate data set.
Assay [12] deals with Transient receptor potential cation channel subfamily V member 1 (Homo sapiens), Q8NER1 [E600V]. The assay can be described thus: Antagonist activity at human TRPV1 E600V mutant expressed in HEK293 cell assessed as inhibition of capsaicin-induced calcium flux at 375 uM for 30 mins before capsaicin challenge measured after 48 hrs by fluorometric analysis. Type of assay: functional, cell-based. The gist of the method:
as §1

Assay [13] concerns the target T1, Transient receptor potential cation channel subfamily V member 1. The experiment in a line: Antagonist activity at human TRPV1 expressed in human BEAS-2B cells assessed as inhibition of capsaicin-induced calcium flux at 25 to 1000 uM preincubated for 30 mins before 2.5 uM capsaicin challenge measured after 1 min by fluorometric analysis. Type of assay: functional, cell-based. The gist of the method: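 Human TRPV1-expressing BEAS-2B cells loaded with Fluo-4 (1 h, ~22°C, dark), then washed into LHC-9 with 1 mM probenecid and Trypan Red containing compound. […] Ca2+ signal tracked 1 min; initial rate and ΔFmax relative to capsaicin-only cells.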

The test system of assay [14] is Transient receptor potential cation channel subfamily V member 1 (Homo sapiens), Q8NER1 [E649A]. The assay can be described thus: Antagonist activity at human TRPV1 E649A mutant expressed in HEK293 cell assessed as inhibition of capsaicin-induced calcium flux at 375 uM for 30 mins before capsaicin challenge measured after 48 hrs by fluorometric analysis. It counts as functional, cell-based. The gist of the method:
as §1

Assay [15] concerns the target T1, Transient receptor potential cation channel subfamily V member 1. The settings on record: HEK293, 375 uM. The source holds these as a separate data set.
The test system of assay [16] is Transient receptor potential cation channel subfamily V member 1 (Homo sapiens), Q8NER1 [C621A]. The experiment in a line: Antagonist activity at human TRPV1 C621A mutant expressed in HEK293 cell assessed as inhibition of capsaicin-induced calcium flux at 375 uM for 30 mins before capsaicin challenge measured after 48 hrs by fluorometric analysis. It counts as functional, cell-based. The gist of the method:
as §1

The source made the active and inactive calls. No cut-off for these calls is given here. Bridge positions count the residues as written; N and C are the ends. Square brackets hold non-standard residues; d marks the D form. Peptide text beside a SMILES is read from it. * marks the point of attachment. d(aThr) = C[C@@H](O)[C@@H](N)C(=O)O; Dhb = C/C=C(\N)C(=O)O; Propionyl = CCC(=O)*

Sequence of Transient receptor potential cation channel subfamily V member 1 (Mus musculus) (Q704Y3 whole entry): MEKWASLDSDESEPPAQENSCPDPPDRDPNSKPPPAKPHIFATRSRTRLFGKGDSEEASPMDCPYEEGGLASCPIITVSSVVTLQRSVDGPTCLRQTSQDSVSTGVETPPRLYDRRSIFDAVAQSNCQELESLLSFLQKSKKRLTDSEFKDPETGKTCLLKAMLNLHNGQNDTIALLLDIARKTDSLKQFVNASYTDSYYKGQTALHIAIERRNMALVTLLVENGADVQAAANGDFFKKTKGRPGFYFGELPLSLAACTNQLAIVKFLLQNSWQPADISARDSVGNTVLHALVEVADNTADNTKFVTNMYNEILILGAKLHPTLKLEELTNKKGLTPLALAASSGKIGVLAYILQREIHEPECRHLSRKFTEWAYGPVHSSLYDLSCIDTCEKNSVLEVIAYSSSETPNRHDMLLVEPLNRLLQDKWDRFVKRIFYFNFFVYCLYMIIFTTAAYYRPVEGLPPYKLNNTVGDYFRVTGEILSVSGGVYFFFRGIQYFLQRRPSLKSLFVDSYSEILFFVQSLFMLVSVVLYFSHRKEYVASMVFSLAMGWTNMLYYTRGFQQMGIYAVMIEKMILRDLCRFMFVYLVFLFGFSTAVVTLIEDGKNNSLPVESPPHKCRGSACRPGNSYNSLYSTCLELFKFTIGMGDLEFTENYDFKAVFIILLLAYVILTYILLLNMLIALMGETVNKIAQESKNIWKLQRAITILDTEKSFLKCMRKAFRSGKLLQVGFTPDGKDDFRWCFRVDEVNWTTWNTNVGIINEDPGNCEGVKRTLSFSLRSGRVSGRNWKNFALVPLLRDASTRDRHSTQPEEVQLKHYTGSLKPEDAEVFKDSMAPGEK
T1 sequence (Q8NER1 whole entry): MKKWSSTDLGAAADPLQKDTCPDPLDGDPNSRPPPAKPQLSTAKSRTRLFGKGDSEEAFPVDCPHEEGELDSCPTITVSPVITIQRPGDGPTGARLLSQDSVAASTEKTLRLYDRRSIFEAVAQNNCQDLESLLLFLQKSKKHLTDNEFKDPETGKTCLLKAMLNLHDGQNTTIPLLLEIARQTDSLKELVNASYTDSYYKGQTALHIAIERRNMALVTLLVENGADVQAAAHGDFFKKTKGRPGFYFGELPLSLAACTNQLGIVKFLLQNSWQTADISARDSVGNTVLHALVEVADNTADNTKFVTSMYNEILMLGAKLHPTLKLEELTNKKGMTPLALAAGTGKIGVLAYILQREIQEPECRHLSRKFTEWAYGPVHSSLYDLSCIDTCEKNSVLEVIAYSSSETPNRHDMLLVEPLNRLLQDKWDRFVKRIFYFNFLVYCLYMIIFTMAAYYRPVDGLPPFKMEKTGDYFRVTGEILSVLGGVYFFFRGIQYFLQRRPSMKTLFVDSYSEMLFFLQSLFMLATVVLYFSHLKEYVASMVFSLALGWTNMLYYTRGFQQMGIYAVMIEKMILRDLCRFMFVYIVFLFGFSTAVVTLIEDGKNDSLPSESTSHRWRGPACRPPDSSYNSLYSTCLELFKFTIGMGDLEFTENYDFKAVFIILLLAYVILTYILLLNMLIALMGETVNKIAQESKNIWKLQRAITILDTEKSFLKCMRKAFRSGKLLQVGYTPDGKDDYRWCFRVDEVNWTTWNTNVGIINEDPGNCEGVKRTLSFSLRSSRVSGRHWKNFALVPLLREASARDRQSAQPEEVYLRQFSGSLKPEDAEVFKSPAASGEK
Sequence of Transient receptor potential cation channel subfamily V member 1 (Homo sapiens), Q8NER1 [N604A] (Q8NER1 whole entry N604A): as the sequence (Q8NER1 whole entry) above, with N604A counted along it
Sequence of Transient receptor potential cation channel subfamily V member 1 (Homo sapiens), Q8NER1 [F660A] (Q8NER1 whole entry F660A): as the sequence (Q8NER1 whole entry) above, with F660A counted along it
Sequence of Transient receptor potential cation channel subfamily V member 1 (Homo sapiens), Q8NER1 [E649A] (Q8NER1 whole entry E649A): as the sequence (Q8NER1 whole entry) above, with E649A counted along it
Sequence of Transient receptor potential cation channel subfamily V member 1 (Homo sapiens), Q8NER1 [C621A] (Q8NER1 whole entry C621A): as the sequence (Q8NER1 whole entry) above, with C621A counted along it
Sequence of Transient receptor potential cation channel subfamily V member 1 (Homo sapiens), Q8NER1 [E600V] (Q8NER1 whole entry E600V): as the sequence (Q8NER1 whole entry) above, with E600V counted along it
Sequence of Transient receptor potential cation channel subfamily V member 1 (Homo sapiens), Q8NER1 [C578A] (Q8NER1 whole entry C578A): as the sequence (Q8NER1 whole entry) above, with C578A counted along it

Take `C/C=C(\NC(=O)[C@H](C)NC(=O)[C@@H](NC(=O)[C@H](NC(=O)[C@H](Cc1ccccc1)NC(=O)[C@@H](CC(C)C)NC(=O)[C@@H](Cc1ccccc1)NC(C)=O)[C@@H](C)O)C(C)C)C(=O)O` (Ac-[dF][dL]F[d(aThr)]VA[Dhb]-OH): the inhibition entry in [1], in assay [3], in assay [4] and in assay [5] was “inactive” in each case. For the same molecule, in assay [2], the inhibition entry is “Active”.
For the molecule `C/C=C(\NC(=O)[C@H](C)NC(=O)[C@@H](NC(=O)[C@H](NC(=O)[C@H](Cc1ccccc1)NC(=O)[C@@H](CC(C)C)NC(=O)[C@@H](Cc1ccccc1)NC(=O)CC)[C@@H](C)O)C(C)C)C(=O)O` (Propionyl-[dF][dL]F[d(aThr)]VA[Dhb]-OH), the inhibition result in assay [6], in assay [8], in assay [10], in assay [11], in assay [12] and in [13] was “Active” in each case. In assay [14], the inhibition entry was “Active”. Further, the inhibition result in assay [7], in [9], in [15] and in [16] was “inactive” throughout.
For `C/C=C1\NC(=O)[C@H](C)NC(=O)[C@H](C(C)C)NC(=O)[C@H](NC(=O)[C@H](Cc2ccccc2)NC(=O)[C@@H](CC(C)C)NC(=O)[C@@H](Cc2ccccc2)NC(=O)CC)[C@@H](C)OC1=O` (Propionyl-[dF][dL]F[d(aThr)]VA[Dhb]; ester 4-C), the inhibition result in [7], in assay [9] and in [16] was “inactive” in each case. The inhibition result in assay [8], in assay [10], in assay [12], in assay [13] and in [14] was “Active” in each case.
